Measurements pooled from the literature.
Compare with care: the assays were run in different laboratories.
ABCB1: ATP-dependent translocase ABCB1 (ABCB1, Homo sapiens, UniProt P08183)
SLC47A2: Multidrug and toxin extrusion protein 2 (SLC47A2, Homo sapiens, UniProt Q86VL8)

| Compound | target | test | test system | setting | measurement | value |
| --- | --- | --- | --- | --- | --- | --- |
| CC1(C)CCC2(CC1)N[C@@H](C(=O)N[C@@H]1CC[C@@H](C(N)=O)OC1)[C@H](c1ccnc(Cl)c1F)[C@]21C(=O)Nc2cc(Cl)ccc21 | ABCB1 | – | Caco-2 | 1 µM, 2 h | efflux ratio | 16.1 |
| CC[C@H](C)C(=O)N1CCC(NC(=O)Nc2ccc(OC(F)(F)F)c(F)c2)CC1 | ABCB1 | transporter efflux, inhibitor, fluorescence | – | 10 µM | inhibition | < 25% |
| CCOc1cc2ncc(C#N)c(Nc3ccc(OCc4ccccn4)c(Cl)c3)c2cc1NC(=O)/C=C/CN(C)C | ABCB1 | – | MDCK-MDR1, Caco-2 | 1 µM, 1 h, pH 7.4 | efflux ratio | 6.37 |
| C=C[C@H]1C[N@@]2CC[C@H]1C[C@@H]2[C@@H](O)c1ccnc2ccc(OC)cc12 | ABCB1 | – | MDCK-MDR1 | 5 µM | Papp B→A | 40.6 ×10⁻⁶ cm/s |
| Nc1nc(NC2CC2)c2ncn([C@H]3C=C[C@@H](CO)C3)c2n1 | SLC47A2 | transporter uptake, inhibitor | – | – | IC50 | > 500 µM |
| C[C@H]1O[C@@H](O[C@H]2[C@@H](O)C[C@H](O[C@H]3[C@@H](O)C[C@H](O[C@H]4CC[C@@]5(C)[C@H](CC[C@@H]6[C@@H]5C[C@@H](O)[C@]5(C)[C@@H](C7=CC(=O)OC7)CC[C@]65O)C4)O[C@@H]3C)O[C@@H]2C)C[C@H](O)[C@@H]1O | ABCB1 | – | human, plasma | oral, 0.5 mg | Cmax | 1.99 ng/mL |
| C[C@]12CCCN1CC1=NNC(=O)c3cc(F)cc4[nH]c2c1c34 | ABCB1 | – | MDCK-MDR1 | 10 µM | Papp A→B | 25.5 ×10⁻⁶ cm/s |
| O=C(O)CSc1nnc(Br)n1-c1ccc(C2CC2)c2ccccc12 | SLC47A2 | transporter uptake, inhibitor | HEK293 | 10 µM, 2 min | inhibition | -16% |
| COCCc1ccc(OCC(O)CNC(C)C)cc1 (centres unmarked) | ABCB1 | – | MDCK-MDR1 | 5 µM | efflux ratio | 0.981 |
| CN(C(=O)n1cnc(-c2ccc[n+]([O-])c2)c1)C1CCCCC1 | SLC47A2 | transporter uptake, inhibitor | MDCK-II | 0.3 µg/mL | inhibition | 12% |
| CN/C(=N/CCSCc1nc[nH]c1C)NC#N | SLC47A2 | transporter uptake, inhibitor | HEK293 | 100 µM, 2 min | inhibition | 76% |
